CHO parental Ca = counter-screen: ATP calcium response change in parental CHO cells; parental CHO-K1, ATP-induced calcium, Fluo-8 fluorescence; inhibition, % at 5.6 µM; 330,000 tested, 0.63% active; AID 463079;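 active = inhibition above that plate's mean sample inhibition plus 3 SD, cut at about 26% in these data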;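 note: 0% = ATP-challenged DMSO wells and 100% = DMSO wells without ATP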
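Material: Parental CHO cells | Reagent: ATP | Compound dosing: Single nominal dose of 5.6 µM per compound | Detection: Intracellular calcium via Fluo-8 no-wash fluorescent dye | Read-out: % inhibition of ATP-induced calcium mobilization | Benchmarks: Low control ATP plus DMSO, high control DMSO only | Replicates: Singlicate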
NTR1 agonist = NTR1 (human) agonism; NTR1-U2OS beta-arrestin-GFP spot imaging, agonist mode; 330,000 tested, 0.17% active; activation, % at 20 µM;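 active = activation at or above 40% of the spot to cytoplasm intensity ratio, with at least 20 cells analyzed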;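 note: 0% = DMSO without peptide and 100% = 100 nM NTR1 peptide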
Target sequence (P30989 whole entry, looked up): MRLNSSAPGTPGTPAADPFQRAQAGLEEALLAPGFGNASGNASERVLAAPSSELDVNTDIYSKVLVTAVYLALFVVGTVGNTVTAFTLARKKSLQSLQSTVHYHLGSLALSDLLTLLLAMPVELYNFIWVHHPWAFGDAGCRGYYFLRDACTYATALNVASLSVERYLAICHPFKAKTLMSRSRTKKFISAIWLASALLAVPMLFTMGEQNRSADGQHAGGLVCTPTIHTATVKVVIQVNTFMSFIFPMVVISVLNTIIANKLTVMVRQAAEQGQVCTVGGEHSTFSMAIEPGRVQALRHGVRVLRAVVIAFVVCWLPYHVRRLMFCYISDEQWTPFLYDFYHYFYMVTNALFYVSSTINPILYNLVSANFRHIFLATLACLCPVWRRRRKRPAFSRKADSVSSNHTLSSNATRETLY
OX1R antag-1 = human HCRTR1 antagonism; inhibition, % at 5 µM; AID 434989; CHO/OX1R cells, Fluo-8 calcium fluorescence, orexin A; O43613; 330,000 tested, 0.43% active;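 active = inhibition above its plate's threshold, mean inhibition of all tested compounds on the plate plus 3 SD, cut at about 37% in these data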;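 note: 0% = orexin A challenge wells and 100% = SB-334867-A antagonist wells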
OX1R antag-2 = blocks the human orexin 1 receptor. OX1R-expressing cells, FRET antagonist read-out. inhibition, % at 6.6 µM. 330,000 tested, 1.8% active; in the data active = inhibition mostly above about 38%, no sharp cut-off; inactive = mostly below about 40%;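 note: 0% = agonist challenge alone and 100% = reference antagonist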
TAAR1 antagonist = human TAAR1 antagonism. Q96RJ0. CHO RD-HGA16 TAAR1, Fluo-8 calcium fluorescence, antagonist. inhibition, % at 3 µM. 360,000 tested, 1.5% active. AID 624466;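 active = inhibition above a per-plate cutoff, the mean inhibition of test compounds on that plate plus 3 SD, cut at about 49% in these data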;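 note: 0% = DMSO plus EC80 beta-PEA response and 100% = DMSO alone without agonist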
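Assay system: RD-HGA16 CHO cells with stable hTAAR1 and Gα16 / Reagent: EC80 β-phenethylamine stimulus / Doses: 3 µM, single point / Timing: dye loading 75 min at 37 °C, then 30 min room temperature / Measured by: Fluo-8 intracellular calcium dye fluorescence, real-time kinetic reads / Controls: vehicle wells and EC80 agonist wells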
TAAR1 ag = human TAAR1 agonism; AID 624467; 360,000 tested, 0.99% active; Q96RJ0; activation, % at 3 µM; CHO RD-HGA16 TAAR1, Fluo-8 calcium fluorescence; vehicle wells 0%, saturating PEA agonist 100%;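 active = activation above the mean activation of all test compounds in the run plus 3 SD, cut at about 38% in these data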
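System: CHO RD-HGA16 cells carrying human TAAR1 plus Gα16; Incubation: 17-24 h seeding, 75 min 37 °C dye, 30 min RT; Measured by: Fluo-8 fluorescence, 5 s baseline then 140 s kinetic read; Control set: DMSO and PEA EC100; Replication: single well for each compound.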
The depositor's hits bear a star; . = no result given. Rows were chosen to be rich in hits. Some 4% of all compounds tested hit in one or more screens of this group.

SMILES | CHO parental Ca | NTR1 agonist | OX1R antag-1 | OX1R antag-2 | TAAR1 antagonist | TAAR1 ag
O=C(N/N=C/c1ccc(Sc2nc3ccccc3[nH]2)o1)c1ccncc1 | -10 | -2 | -6 | 20 | -3 | 2
COc1ccc(NC(=O)c2cc(-c3ccco3)on2)cc1 | 64* | 2 | 5 | 15 | -26 | 2
Cc1cccc(OCC(=O)Nc2ccc(C(=O)c3ccc(C(=O)O)cc3)cc2)c1 | 1 | 1 | 8 | 18 | 21 | 3
CCN1C(=O)C(CC(=O)Nc2ccccc2Cl)N(NC(=O)c2cccc(F)c2)C1=S (stereo not drawn) | -6 | 0 | 9 | 75* | -2 | 5
CCOc1ccc(-n2c(=S)sc3c(=O)[nH]c(SCC(=O)C(C)(C)C)nc32)cc1 | -8 | 4 | 1 | 48* | 4 | 14
Cc1ccc(NC(=O)CSc2nnc(-c3ccco3)n2N)cc1F | -22 | 0 | -30 | 12 | -33 | 41*
COC(=O)c1ccc(CNC(=O)C2CCC(=O)N(CCc3ccccn3)C2)cc1 (stereo not drawn) | . | . | . | . | -24 | 3
Cc1nn(C)c(Nc2ccc(Br)cc2)c1Br | 71* | 1 | 40* | 50 | 8 | 6
CC(C)C[C@H](NC(=O)c1ccccn1)C(=O)N1CCC[C@H]1C(=O)NCc1ccccc1 | . | . | . | . | -8 | 4
O=C(COc1ccc2ccccc2c1)Nc1cccnc1Cl | -27 | 2 | -34 | 12 | -4 | 0
CCn1c(C)c(C(C)=O)c(N2CCN(C(c3ccccc3)c3ccccc3)CC2)nc1=S | -11 | 4 | -33 | 9 | 50* | 15
COc1ccc(N2C(=O)CN(Cc3cc(OC)c(OC)c(OC)c3)C2=S)cc1 | -14 | 6 | -17 | 47* | 29 | 10
O=C(Nc1ccncc1)c1ccc(Cl)c(S(=O)(=O)N2CCc3ccccc32)c1 | 44* | 8 | 34 | 50* | 63* | 15
COc1ccc(OC)c2sc(N3CCN(C(=O)c4ccc5ncsc5c4)CC3)nc12 | -22 | 0 | -24 | 13 | 15 | 5
O=[N+]([O-])c1ccc2nc(N3CCCC3)sc2c1 | -3 | 2 | -9 | 14 | -23 | -2
CCCCCCCCN1C(=O)[C@@H](CC(=O)N2CCSCC2)C[C@@]2(C(=O)OC)C1=C[C@H](C(C)(C)C)O[C@@H]2C | . | . | . | . | -12 | -1
COCCN1C(=O)/C(=C/c2ccc(N3CCCC3)cc2C)SC1=S | 31* | -3 | 32 | 12 | 51* | 34
COc1ccc(CN2C(=NC(=O)C3CCCO3)SC3CS(=O)(=O)CC32)cc1 (stereo not drawn) | 8 | -1 | 10 | 19 | -8 | 6
COc1cc2c(cc1NC(=O)COC(=O)[C@@H](NS(=O)(=O)c1ccccc1)C(C)C)oc1ccccc12 | -5 | 1 | 20 | 75* | 25 | 4
COc1cc(C(=S)N2CCOCC2)ccc1OC(=O)c1ccccc1[N+](=O)[O-] | -9 | 2 | 9 | 61* | 22 | 13
CON(c1nc(N(C)C)nc(N(C)C)n1)S(=O)(=O)c1ccccc1Cl | -6 | 0 | 1 | 31* | -1 | -2
COC(=O)c1cc(C)sc1NC(=O)CN1CCN(C(=O)c2ccco2)CC1 | -6 | 0 | -7 | 17 | -12 | 6
O=c1c2cc([N+](=O)[O-])ccc2nc(CN2CCN(c3ccccn3)CC2)n1-c1ccccc1F | -12 | 4 | -8 | 21 | 29 | 6
COc1cc2c(cc1OC)[C@](C)(c1ccccc1)C[C@@H]2NCC=C(C)C | . | . | . | . | -7 | 2
CCOC(=O)[C@@H]1[C@H]2COc3cc(OC)ccc3[C@H]2N2C(=O)N(c3ccc(C(F)(F)F)cc3)C(=O)[C@]12C | 50* | 7 | 31 | 20 | 26 | 7
SMILES | CHO parental Ca | NTR1 agonist | OX1R antag-1 | OX1R antag-2 | TAAR1 antagonist | TAAR1 ag
Cc1ccc(C(=O)NCC(=O)Nc2ccc(Cl)cc2)s1 | -12 | 4 | 6 | 1 | 2 | 5
CC(OC(=O)C1CC2CCCC(C1)C2=O)C(=O)Nc1cccc([N+](=O)[O-])c1 (stereo not drawn) | -8 | -1 | -12 | 14 | -8 | 8
O=C(C1CCCCC1)N1C[C@H](O)[C@@H](n2cc(-c3ccc(F)cc3)nn2)C[C@@H]1c1ccccc1 | . | . | . | . | -2 | 0
N#Cc1cc2nc(O)c(O)nc2cc1[N+](=O)[O-] | 1 | -1 | 12 | 76* | 4 | -1
O=C(NCCc1ccc(Cl)cc1)C1CCN(C(=O)N2CCOc3ccccc32)CC1 | 4 | 2 | -8 | 8 | 50* | 21
COC(=O)Cn1c(=NC(=O)c2cccc(OC)c2)sc2cc(OC)ccc21 | 1 | 1 | -12 | 7 | 49* | 6
COc1ccc(Cn2nnnc2CN(Cc2cc3cccc(C)c3[nH]c2=O)C2CCCC2)cc1 | -21 | 2 | -27 | 33 | 49 | 14
CCOC(=O)C(=O)Nc1ccc(OCc2ccccc2)cc1 | 7 | 0 | -3 | 14 | 17 | 1
CCN(CC)Cc1cc(NC2=NS(=O)(=O)c3ccccc32)ccc1OC(=O)c1ccccc1 | 12 | 0 | -6 | 11 | -7 | 1
COc1ccccc1CNC(=O)c1cccc(S(=O)(=O)N2CCN(C)CC2)c1 | 4 | 0 | -45 | 10 | -8 | 1
CCn1nc(C)cc1-c1nnc(Sc2ncc([N+](=O)[O-])s2)n1C | 24 | 29 | 8 | 52* | 16 | 9
COc1cccc(/C=N/NC(=O)c2cc3c(OC)ccc(OC)c3[nH]2)c1O | -1 | 0 | -2 | 48* | 20 | 11
Cc1ccc2nc(SCC(=O)c3c[nH]c4ccccc34)[nH]c2c1 | -25 | 1 | -9 | 24 | 9 | 20
Cc1ccnc(SCCn2c(N3CCN(c4ccccc4)CC3)nc3c2c(=O)[nH]c(=O)n3C)n1 | -14 | 2 | -24 | 21 | 51* | 12
COc1ccc(CNC(=O)C2(C)Cc3c(-c4ccc(N(C)C)cc4)ccnc3O2)cc1OC (stereo not drawn) | . | . | . | . | -34 | -2
NC(=O)C1CCN(C2=C(NS(=O)(=O)c3ccc(Br)cc3)C(=O)c3ccccc3C2=O)CC1 | -18 | 1 | -17 | 76* | -3 | 4
O=c1oc2c3c4c(cc2c(C(F)(F)F)c1CCN1CCOCC1)CCCN4CCC3 | 9 | -4 | 14 | 4 | 11 | 41*
Cc1ccc(OCCC(=O)Nc2cc(S(=O)(=O)N3CCOCC3)ccc2N2CCCC2)cc1 | . | . | . | . | 7 | 2
Cc1cc(N2CCN(CC(C)(C)O)C[C@@H]2C)ccc1N1CCN(CC(C)(C)O)[C@H](C)C1 | . | . | . | . | -34 | 2
COc1cccc2cc(-c3cn4cccc(C)c4n3)c(=O)oc12 | 4 | -1 | -8 | 41 | 6 | 1
COc1ccc(NC(=O)Nc2ccccc2OC)cc1 | -9 | -1 | -2 | -2 | 3 | 0
COC1C(C)=C(C)C(=O)N1Cc1ccc(F)cc1 (stereo not drawn) | -11 | 1 | -8 | 3 | 1 | 1
Cc1cccc2c1-c1sc(C(=O)Nc3nccs3)cc1CO2 | -5 | 7 | -2 | 50* | 11 | 5

Bioassay records (PubChem)
